Source: PMC10839140 (Iranian Journal of Medical Sciences, 2024)
Read-outs that look alike come from different tables or passages of the source.

Legend:
[1] = test system: SkBr3 breast cancer cell line; test: Apoptosis analysis, annexin V-FITC/PI flow cytometry, SkBr3 cells; format: cell-based, human; conditions: PINO 575 μM, LARI 500 μM
HEK-293 cell line [2] = test: Apoptosis analysis, annexin V-FITC/PI flow cytometry, HEK-293 cells; format: cell-based; conditions: PINO 575 μM, LARI 500 μM
fibroblast cell line [3] = test: Apoptosis analysis, annexin V-FITC/PI flow cytometry, fibroblast cells; format: cell-based; conditions: PINO 575 μM, LARI 500 μM
[4] = test system: SkBr3 breast cancer cell line; test: Real-time PCR of apoptosis and cell cycle genes, SkBr3 cells; format: cell-based, human; conditions: 24 and 48 hours, PINO 575, LARI 500, PTOX 0.175 μM, vs untreated cells
How it was run: (§1)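 Cells grown at 37 °C, 5% CO₂: HEK-293 in DMEM/F12 with 10% FBS and penicillin/streptomycin, SkBr3 in supplemented DMEM. Vehicle control was methanol at 1% v/v final. Total RNA was DNase I-treated, and 3 µg was reverse-transcribed. Real-time PCR used GAPDH as the internal control and no-cDNA negative controls. Fold change was calculated by 2^-ΔΔCT, as the mean±SD of three experiments.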

fibroblast cell line [5] = test: MTT cytotoxicity assay, fibroblast cells; format: cell-based; conditions: for IC50: Fibroblast, read-out: half-maximal inhibitory concentration; for percentage of cell viability was reduced by: fibroblast cells treated for 48 hours (abstract; concentration not stated there)
HEK-293 cell line [6] = test: MTT cytotoxicity assay, HEK-293 cells; format: cell-based; conditions: for IC50: read-out: half-maximal inhibitory concentration
HEK-293 cell line [7] = test: Real-time PCR of apoptosis and cell cycle genes, HEK-293 cells; format: cell-based; conditions: 24 and 48 hours, PINO 575, LARI 500, PTOX 0.175 μM, vs untreated cells
How it was run: as §1

[8] = test system: SkBr3 breast cancer cell line; test: MTT cytotoxicity assay, SkBr3 cells; format: cell-based, human; conditions: read-out: half-maximal inhibitory concentration

Compound | increase of apoptosis compared to control cells ([1]; SKBR3, 24 hours) [fold] | increase of apoptosis compared to control cells ([1]; SKBR3, 48 hours) [fold] | increase of apoptosis compared to control cells (HEK-293 cell line [2]; HEK-293, 24 hours) [fold] | increase of apoptosis compared to control cells (HEK-293 cell line [2]; HEK-293, 48 hours) [fold] | increase of apoptosis compared to control cells (fibroblast cell line [3]; 24 hours) [fold] | increase of apoptosis compared to control cells (fibroblast cell line [3]; 48 hours) [fold] | expression of pro-apoptotic BAX and FAS genes and CDKN1A inhibitory gene [4] | IC50 (fibroblast cell line [5]; 24 h) [µM] | IC50 (fibroblast cell line [5]; 48 h) [µM] | percentage of cell viability was reduced by (fibroblast cell line [5]) [%] | IC50 (HEK-293 cell line [6]; Homo sapiens, HEK293, 24 h) [µM] | IC50 (HEK-293 cell line [6]; Homo sapiens, HEK293, 48 h) [µM] | expression of pro-apoptotic BAX and FAS genes and CDKN1A inhibitory gene (HEK-293 cell line [7]) | IC50 ([8]; Homo sapiens, SK-BR-3, 24 h) [µM] | IC50 ([8]; Homo sapiens, SK-BR-3, 48 h) [µM] | further results
COc1cc(C[C@H]2CO[C@H](c3ccc(O)c(OC)c3)[C@H]2CO)ccc1O [Lariciresinol, lariciresinol] | 10.7 | 12.7 | 6.7 | 7.4 | 7.4 | 20.2 | significantly overexpressed | 475 | 400 | 47 | 550 | 475 | significantly overexpressed | 600 | 500 | 
COc1cc([C@@H]2c3cc4c(cc3[C@H](O)[C@H]3COC(=O)[C@H]23)OCO4)cc(OC)c1OC [Podophyllotoxin, reference compound] |  |  |  |  |  |  | significantly overexpressed | 0.175 | 0.075 | 36 | 0.15 | 0.075 | significantly overexpressed | 0.3 | 0.175 | cell viability was reduced by up to (fibroblast cell line [5]; fibroblast, 48 hours, PTOX at 0.175 μM): ≤ 36%
Pinoresinol | 9 | 11 | 6.6 | 9 | 5.2 | 10.5 | significantly overexpressed |  |  | 49 |  |  | significantly overexpressed |  |  | cell viability (fibroblast cell line [5]; fibroblast, 48 hours, PINO at 575 μM, LARI at 500 μM): 49%; IC50 (fibroblast cell line [5]; 48-hour treatment, MTT): 550 µM; cell viability (HEK-293 cell line [6]; HEK-293, 48 hours, PINO at 575 μM, LARI at 500 μM): 49%; IC50 (HEK-293 cell line [6]; HEK-293, 24-hour treatment, MTT): 600 µM; IC50 (HEK-293 cell line [6]; HEK-293, 48-hour treatment, MTT): 550 µM; IC50 ([8]; SkBr3, 24-hour treatment, MTT): 675 µM; IC50 ([8]; SkBr3, 48-hour treatment, MTT): 575 µM
